Results from ChEMBL document CHEMBL4765447, “Design, synthesis and biological evaluation of diamino substituted cyclobut-3-ene-1,2-dione derivatives for the treatment of drug-resistant tuberculosis” (Eur J Med Chem, 2020).
In brackets after ≈: the same amount, converted by molar mass.

Key:
[1] = test system: Vero; test: Cytotoxicity against African green monkey Vero cells assessed as reduction in cell viability measured after 48 hrs by MTT assay; type: cell-based; details: Chlorocebus sabaeus
Procedure, shortened: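 Vero cells grown in RPMI1640 with 10% FBS at 37 °C, 5% CO2, seeded at 4×10^5 cells/mL. Threefold dilutions from 64 to 0.26 µg/mL final, incubated 48 h at 37 °C. Monolayers washed with HBSS, then MTT added for 4 h. Absorbance read at 492 nm.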

[2] = biological target: Voltage-gated inwardly rectifying potassium channel KCNH2 (Homo sapiens, UniProt Q12809); test: Inhibition of human ERG stably expressed in HEK293 cells by whole-cell manual patch clamp method; type: cell-based
Voltage-gated inwardly rectifying potassium channel KCNH2, sequence (Q12809 whole entry): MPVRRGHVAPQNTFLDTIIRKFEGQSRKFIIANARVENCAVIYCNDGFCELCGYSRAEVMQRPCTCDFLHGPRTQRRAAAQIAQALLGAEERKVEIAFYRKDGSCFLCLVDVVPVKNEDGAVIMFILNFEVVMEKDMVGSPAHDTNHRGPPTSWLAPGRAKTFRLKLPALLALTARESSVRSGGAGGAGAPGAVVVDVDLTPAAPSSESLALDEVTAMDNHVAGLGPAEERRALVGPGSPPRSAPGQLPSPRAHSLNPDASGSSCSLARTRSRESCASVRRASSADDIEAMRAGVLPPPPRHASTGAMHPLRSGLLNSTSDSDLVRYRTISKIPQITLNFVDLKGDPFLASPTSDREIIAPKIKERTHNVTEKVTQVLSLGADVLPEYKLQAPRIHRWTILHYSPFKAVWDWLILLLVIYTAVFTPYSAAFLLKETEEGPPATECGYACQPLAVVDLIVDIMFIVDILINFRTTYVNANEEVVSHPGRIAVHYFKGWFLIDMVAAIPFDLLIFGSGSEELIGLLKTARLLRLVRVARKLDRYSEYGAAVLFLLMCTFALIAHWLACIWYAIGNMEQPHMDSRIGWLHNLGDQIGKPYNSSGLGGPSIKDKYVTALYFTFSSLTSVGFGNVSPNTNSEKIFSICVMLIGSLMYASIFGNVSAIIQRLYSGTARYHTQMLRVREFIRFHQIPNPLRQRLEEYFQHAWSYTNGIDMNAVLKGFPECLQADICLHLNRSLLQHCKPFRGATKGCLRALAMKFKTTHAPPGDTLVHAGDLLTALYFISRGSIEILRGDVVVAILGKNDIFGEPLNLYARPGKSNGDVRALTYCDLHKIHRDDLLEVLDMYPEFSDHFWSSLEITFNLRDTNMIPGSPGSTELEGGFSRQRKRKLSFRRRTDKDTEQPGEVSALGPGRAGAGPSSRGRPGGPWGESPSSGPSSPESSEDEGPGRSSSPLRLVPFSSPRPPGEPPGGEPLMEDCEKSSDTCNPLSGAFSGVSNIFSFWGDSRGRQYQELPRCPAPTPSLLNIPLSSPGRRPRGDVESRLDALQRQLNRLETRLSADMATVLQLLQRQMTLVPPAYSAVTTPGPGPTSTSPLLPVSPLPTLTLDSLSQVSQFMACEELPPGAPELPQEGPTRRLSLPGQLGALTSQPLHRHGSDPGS

[3] = test system: Mycobacterium tuberculosis H37Rv; test: Inhibition of ATP synthase in Mycobacterium tuberculosis H37Rv assessed as reduction in bacterial growth incubated for 7 days by microplate alamar blue assay; details: time 7.0 day
Procedure, shortened: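 Microplate alamar blue assay. Strains grown to late log phase in 7H9 broth with 0.2% glycerol, 0.05% Tween 80 and 10% ADC, then washed, filtered (8 µm) and frozen. Twofold compound dilutions with 2×10^5 CFU per well at 37 °C. On day 7, Tween 80 and alamar blue added; after 16–24 h, fluorescence read at 530/590 nm. MIC is the lowest concentration giving ≥90% fluorescence reduction versus bacterium-only controls.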

[4] = Half life in CD-1 mouse hepatocytes at 1 uM measured after 30 mins by LC-MS/MS analysis; type: ADME, cell-based, Hepatocyte
Procedure, shortened: (§1)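 Pooled male CD-1 mouse or pooled human hepatocytes, pre-incubated 20 min at 37 °C in CO2. Compound at 1 µM final with 1 million cells/mL. Samples taken at 0 and 30 min, quenched and centrifuged 15 min at 4 °C. Parent compound remaining measured by LC-MS/MS.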

[5] = Intrinsic clearance in CD-1 mouse hepatocytes at 1 uM measured after 30 mins by LC-MS/MS analysis; type: ADME, cell-based, Hepatocyte; details: 0.5 h; procedure, shortened: as §1
[6] = Half life in human hepatocytes at 1 uM measured after 30 mins by LC-MS/MS analysis; type: ADME, cell-based, Hepatocyte; procedure, shortened: as §1
[7] = Intrinsic clearance in human hepatocytes at 1 uM measured after 30 mins by LC-MS/MS analysis; type: ADME, cell-based, Hepatocyte; details: 0.5 h; procedure, shortened: as §1
[8] = Clearance in Balb/c mouse at 5 mg/kg, iv by LC-MS analysis; type: ADME, organism-based; details: in vivo
Procedure, shortened: (§2)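 Male Balb/c mice (26–27 g), three per route. Single dose of 50 mg/kg p.o. in 0.5% carboxymethyl cellulose (5 mg/mL), or 5 mg/kg i.v. in 10% DMSO/50% PEG400/40% water (1 mg/mL). Blood taken at 5, 15, 30 min, 1, 2, 4, 7 and 24 h. Plasma extracted with acetonitrile (terfenadine internal standard) and quantified by LC-MS/MS in positive ESI. Non-compartmental analysis. F = dose-corrected AUC p.o./i.v.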

[9] = MRT (0 to infinity) in Balb/c mouse at 5 mg/kg, iv by LC-MS analysis; type: ADME, organism-based; details: in vivo; procedure, shortened: as §2
[10] = AUC (0 to t) in Balb/c mouse at 5 mg/kg, iv by LC-MS analysis; type: ADME, organism-based; design: dose 5 mg/kg; details: in vivo; procedure, shortened: as §2
[11] = Oral bioavailability in Balb/c mouse at 50 mg/kg by LC-MS analysis; type: ADME, organism-based; details: in vivo; procedure, shortened: as §2
[12] = AUC (0 to t) in Balb/c mouse at 50 mg/kg, po by LC-MS analysis; type: ADME, organism-based; design: dose 50 mg/kg; details: in vivo; procedure, shortened: as §2
[13] = AUC (0 to infinity) in Balb/c mouse at 50 mg/kg, po by LC-MS analysis; type: ADME, organism-based; design: route oral, time infinity, dose 50 mg/kg; details: in vivo; procedure, shortened: as §2
[14] = Elimination half life in Balb/c mouse at 5 mg/kg, iv by LC-MS analysis; type: ADME, organism-based; details: in vivo, read-out: beta t1/2 (converted); procedure, shortened: as §2
[15] = Tmax in Balb/c mouse at 50 mg/kg, po by LC-MS analysis; type: ADME, organism-based; details: in vivo; procedure, shortened: as §2
[16] = AUC (0 to infinity) in Balb/c mouse at 5 mg/kg, iv by LC-MS analysis; type: ADME, organism-based; design: time infinity, route intravenous, dose 5 mg/kg; details: in vivo; procedure, shortened: as §2
[17] = Cmax in Balb/c mouse at 50 mg/kg, po by LC-MS analysis; type: ADME, organism-based; design: route oral, dose 50 mg/kg; details: in vivo; procedure, shortened: as §2
[18] = MRT (0 to infinity) in Balb/c mouse at 50 mg/kg, po by LC-MS analysis; type: ADME, organism-based; details: in vivo; procedure, shortened: as §2
[19] = Elimination half life in Balb/c mouse at 50 mg/kg, po by LC-MS analysis; type: ADME, organism-based; details: in vivo, read-out: beta t1/2 (converted); procedure, shortened: as §2

For `O=c1c(NCc2ccccn2)c(Nc2ccc3scnc3c2)c1=O`, the IC50 [1] was greater than 64 µg/mL, the IC50 [2] was greater than 10 µM and the MIC=>90 [3] was 0.963 µg/mL (≈ 2.86 µM).
`CN(C)c1ccc(Nc2c(NCc3ccccn3)c(=O)c2=O)cc1` showed an MIC=>90 [3] of 2 µg/mL (≈ 6.19 µM).
For `O=c1c(NCc2ccccn2)c(Nc2ccc(N3CCOCC3)nc2)c1=O`, the MIC=>90 [3] was greater than 32 µg/mL.
With `COc1ccccc1Nc1c(NCc2ccccn2)c(=O)c1=O` the MIC=>90 [3] was greater than 32 µg/mL.
In the case of `O=C1CCc2cc(Nc3c(NCc4ccccn4)c(=O)c3=O)ccc21`, the IC50 [1] is reported as greater than 64 µg/mL and the MIC=>90 [3] is reported as 3.46 µg/mL (≈ 10.4 µM).
With `O=c1c(NCc2ccccn2)c(-c2ccc(N3CCOCC3)cc2)c1=O` the IC50 [1] was greater than 64 µg/mL, the half-life at 1 µM [4] was 17.1 min and the intrinsic clearance [5] was 40.6 µL/min. The half-life at 1 µM [6] was 31.7 min, the IC50 [2] was greater than 30 µM and the MIC=>90 [3] was 0.12 µg/mL (≈ 0.343 µM). It also gave an intrinsic clearance [7] of 21.9 µL/min.
`Cc1cccc(CNc2c(Nc3ccc(N4CCSCC4)cc3)c(=O)c2=O)n1` showed an MIC=>90 [3] of 3.65 µg/mL (≈ 9.24 µM).
In the case of `Cc1cc(Nc2c(NCc3ccccn3)c(=O)c2=O)ccc1N1CCOCC1`, the IC50 [1] is reported as greater than 64 µg/mL and the MIC=>90 [3] is reported as 2.45 µg/mL (≈ 6.48 µM).
Work on `O=c1c(NCc2ccccn2)c(Nc2ccc3c(c2)OCCO3)c1=O` yielded an IC50 [1] greater than 64 µg/mL and an MIC=>90 [3] of 1.89 µg/mL (≈ 5.59 µM).
Molecule `O=c1c(NCc2ccccn2)c(Nc2ccc(C(F)(F)F)cc2)c1=O` has an MIC=>90 [3] of 14.9 µg/mL (≈ 42.9 µM).
`O=C1NC(=O)C(c2ccc(N3CCOCC3)cc2)=C1NCc1cccnc1` gave an MIC=>90 [3] greater than 32 µg/mL.
With `NNC(=O)c1ccncc1` the MIC=>90 [3] was 0.019 µg/mL (≈ 0.139 µM).
In the case of `O=c1c(NCc2ccccn2)c(Nc2ccc3sccc3c2)c1=O`, the MIC=>90 [3] is reported as greater than 32 µg/mL.
Work on `O=c1c(NCc2cccnc2)c(Nc2ccc(N3CCSCC3)cc2)c1=O` yielded an MIC=>90 [3] greater than 32 µg/mL.
With `O=c1c(NCc2ccccn2)c(Nc2ccc3c(c2)OCO3)c1=O` the IC50 [1] was greater than 64 µg/mL, the clearance [8] was 51.4 mL/min/kg and the MRT inf [9] was 16.8 min. The AUC(0-t) [10] was 1670 ng·h/mL, the half-life at 1 µM [4] was 17 min and the intrinsic clearance [5] was 40.8 µL/min. The bioavailability [11] was 13.1%, the AUC(0-t) [12] was 2200 ng·h/mL and the AUC(0-inf) [13] was 2200 ng·h/mL. The half-life [14] was 19.8 min, the half-life at 1 µM [6] was greater than 93.2 min and the IC50 [2] was greater than 30 µM. For the same molecule, the MIC=>90 [3] was 0.452 µg/mL (≈ 1.4 µM), the Tmax [15] was 49.8 min and the AUC(0-inf) [16] was 1670 ng·h/mL. The Cmax [17] was 1330 ng/mL, the MRT inf [18] was 81.6 min and the intrinsic clearance [7] was less than 7.4 µL/min. For the same molecule, the half-life [19] was 30.6 min.
In the case of `O=c1c(NCc2ccccn2)c(Nc2ccc3c(c2)CCC3)c1=O`, the IC50 [1] is reported as greater than 64 µg/mL, the half-life at 1 µM [4] is reported as 11.1 min and the intrinsic clearance [5] is reported as 62.4 µL/min. For the same molecule, the half-life at 1 µM [6] was 10.3 min, the IC50 [2] was greater than 30 µM and the MIC=>90 [3] was 0.979 µg/mL (≈ 3.07 µM). It also gave an intrinsic clearance [7] of 67.1 µL/min.
Work on `O=c1c(NCc2ccccn2)c(Nc2ccc3c(c2)OCCCO3)c1=O` yielded an IC50 [1] greater than 64 µg/mL and an MIC=>90 [3] of 2.22 µg/mL (≈ 6.32 µM).
With `O=c1c(NCc2ccccn2)c(Nc2ccc(N3CCCOCC3)cc2)c1=O` the MIC=>90 [3] was 6.65 µg/mL (≈ 17.6 µM).
In the case of `O=C1OCC(NCc2ccccn2)=C1c1ccc(N2CCOCC2)cc1`, the MIC=>90 [3] is reported as greater than 32 µg/mL.
In the case of `CO[C@H]1/C=C/O[C@@]2(C)Oc3c(C)c(O)c4c(O)c(c(/C=N/N5CCN(C)CC5)c(O)c4c3C2=O)NC(=O)/C(C)=C\C=C\[C@H](C)[C@H](O)[C@@H](C)[C@@H](O)[C@@H](C)[C@H](OC(C)=O)[C@@H]1C`, the MIC=>90 [3] is reported as 0.015 µg/mL (≈ 0.0182 µM).
In the case of `O=c1c(NCc2ccccn2)c(Nc2ccc3ncsc3c2)c1=O`, the IC50 [1] is reported as greater than 64 µg/mL and the MIC=>90 [3] is reported as 1.91 µg/mL (≈ 5.68 µM).
`Cc1ccc(CNc2c(Nc3ccc(N4CCSCC4)cc3)c(=O)c2=O)nc1` gave an MIC=>90 [3] greater than 32 µg/mL.
